# “Also recorded” adds a separate entry of the source.
# What was measured:
# [1] = biological target: NOD2 in native membrane vesicles (Homo sapiens, UniProt Q9HC29); assay type: binding; settings: for binding to NOD2 in the native-membrane environment (in words) / relative binding strength: BSI; for binding to NOD2 in the native-membrane environment (in words): native-membrane vesicles; for relative binding strength: NOD2 in native membrane vesicles; for BSI signal on titration after preincubation with excess ligand 2: competition binding, membrane vesicles preincubated with ligand 2 (10 μM)
# Outline: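 Vesicles: about 1 × 10^8 HEK293T-Nod2Myc/tet-op cells in ice-cold HBSS with EDTA-free protease inhibitors, probe-sonicated to clarity, passed through a 220 nm filter (2 h, 6000g, 4 °C). Filtrate stored at 4 °C up to 4 days. Checked by DLS, FM1-43FX lipid stain and Western blot. Fixed vesicle amount plus ligand titration, 40 min dark, RT. BSI chip at 25 °C. Referenced to NOD2-negative HEK293T vesicles; single-site Langmuir fit. Competition: 10 μM excess ligand preincubation, then titration.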
# purified WT NOD2 [2] = biological target: T1, purified WT NOD2 (Homo sapiens, UniProt Q9HC29); assay: SPR binding assay, surface-tethered ligands and purified WT NOD2
# Outline: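 Amine-functionalized peptidoglycan derivatives coupled in separate lanes to carboxylic acid-terminated thioalkane self-assembled monolayers on gold. Purified Flag-tagged human WT NOD2 (insect-cell expressed, used within 3 days) flowed over at pH 6.5. Apparent dissociation constants taken from the adsorption isotherm, not a true KD.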
# purified WT NOD2 [3] = biological target: T1, purified WT NOD2; assay: Backscattering interferometry; assay type: binding
# Outline: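 Purified Flag-tagged human WT NOD2 from baculovirus/insect cells, stored at 4 °C and used within 3 days, at a fixed 10 nM in PBS pH 6.5. Increasing ligand, incubated 40 min at RT in the dark, then read by BSI on a passivated microfluidic chip at 25 °C. Phase change plotted against concentration; purified NOD1 signal under identical conditions subtracted. Single-site fit; run in triplicate, Kd reported as a range.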
# T1 sequence (Q9HC29 whole entry): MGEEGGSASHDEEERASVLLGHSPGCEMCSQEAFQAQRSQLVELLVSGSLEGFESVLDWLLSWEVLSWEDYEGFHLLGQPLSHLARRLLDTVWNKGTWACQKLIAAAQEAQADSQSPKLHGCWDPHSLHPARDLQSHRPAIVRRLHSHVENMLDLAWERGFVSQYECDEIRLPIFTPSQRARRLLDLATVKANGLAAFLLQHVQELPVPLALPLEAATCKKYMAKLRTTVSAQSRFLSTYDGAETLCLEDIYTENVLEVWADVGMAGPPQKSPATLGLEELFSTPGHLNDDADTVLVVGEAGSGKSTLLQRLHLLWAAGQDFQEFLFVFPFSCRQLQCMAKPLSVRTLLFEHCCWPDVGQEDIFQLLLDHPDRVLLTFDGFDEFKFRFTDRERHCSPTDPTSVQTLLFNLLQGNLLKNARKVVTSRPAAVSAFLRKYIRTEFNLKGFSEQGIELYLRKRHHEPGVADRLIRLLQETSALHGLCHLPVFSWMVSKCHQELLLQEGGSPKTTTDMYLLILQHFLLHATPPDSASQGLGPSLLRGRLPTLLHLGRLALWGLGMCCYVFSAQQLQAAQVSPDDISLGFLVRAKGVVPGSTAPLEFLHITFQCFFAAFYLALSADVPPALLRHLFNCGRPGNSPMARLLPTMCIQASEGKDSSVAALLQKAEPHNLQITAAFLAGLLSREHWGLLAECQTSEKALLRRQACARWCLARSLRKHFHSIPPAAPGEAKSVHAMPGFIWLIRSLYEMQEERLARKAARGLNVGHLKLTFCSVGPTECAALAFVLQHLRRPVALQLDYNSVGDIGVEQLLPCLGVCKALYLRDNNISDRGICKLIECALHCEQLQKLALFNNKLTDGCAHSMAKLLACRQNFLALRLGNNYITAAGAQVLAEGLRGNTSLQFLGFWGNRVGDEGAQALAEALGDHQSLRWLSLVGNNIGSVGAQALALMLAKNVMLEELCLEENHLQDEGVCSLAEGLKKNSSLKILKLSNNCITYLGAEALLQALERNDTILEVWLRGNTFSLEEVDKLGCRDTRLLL
# Chain of NOD2 in native membrane vesicles (Q9HC29 whole entry): as above
SMILES,Kd [1] [nM],relative binding strength [1],BSI signal on titration after preincubation with excess ligand 2 [1],Kd (purified WT NOD2 [2]) [nM],Kd (purified WT NOD2 [3]) [nM],binding to NOD2 in the native-membrane environment (in words) [1]
"CC(=O)N[C@H]1C(O)O[C@H](CO)[C@@H](O)[C@@H]1O[C@H](C)C(=O)O (some centres unmarked) [N-acetyl-muramic acid, reference compound]",,,,,,did not bind; also recorded: does not bind or activate
"N[C@H](CCC(=O)N[C@H](CCC[C@H](N)C(=O)O)C(=O)O)C(=O)O [iE-DAP, reference compound]",,,,,,did not bind
"CC(=O)N[C@@H]1[C@@H](O[C@H](C)C(=O)N[C@@H](C)C(=O)N[C@H](CCC(=O)O)C(N)=O)[C@H](O)[C@@H](CN)O[C@@H]1O [ligand 2, 6-amino-MDP-(LD)]",3 to 30,strong,no BSI signal,4 to 10,2 to 10,bind with high affinity
"CC(=O)N[C@@H]1[C@@H](O[C@H](C)C(=O)N[C@@H](C)C(=O)N[C@@H](CCC(=O)O)C(N)=O)[C@H](O)[C@@H](CN)O[C@@H]1O [ligand 3, 6-amino-MDP-(LL)]",3 to 30,strong,,10 to 18,1 to 6,bind with high affinity
COC(=O)[C@@H](C)O[C@H]1[C@H](O)[C@@H](CN)O[C@H](O)[C@@H]1NC(C)=O [ligand 20],50 to 200,weak,no BSI signal,12 to 24,2 to 10,bind with weak affinity; also recorded: weakly bound
"COC(=O)[C@@H](C)O[C@H]1[C@H](O)[C@@H](CO)OC(O)[C@@H]1NC(C)=O (some centres unmarked) [ligand 23, N-acetyl muramyl methyl ester]",,,,,,bound with similar high affinity

# Further lines, with some results ahead:
Kd [1] [nM],relative binding strength [1],BSI signal on titration after preincubation with excess ligand 2 [1],Kd (purified WT NOD2 [2]) [nM],Kd (purified WT NOD2 [3]) [nM],SMILES,binding to NOD2 in the native-membrane environment (in words) [1]
,strong,,24 to 36,15 to 30,CC(=O)N[C@@H]1[C@@H](O[C@H](C)C(=O)N[C@@H](C)C(=O)O)[C@H](O)[C@@H](CN)O[C@@H]1O [ligand 18],indications of binding but unusual curves
3 to 30,strong,,16 to 30,8 to 20,COC(=O)[C@H](C)NC(=O)[C@@H](C)O[C@H]1[C@H](O)[C@@H](CN)O[C@H](O)[C@@H]1NC(C)=O [ligand 19],bind with high affinity; also recorded: strongly bound

# From paper PMC5569645 (ACS Chemical Biology, 2017)
